These results are taken from ChEMBL document CHEMBL2086325, “Suppression of autoimmune arthritis by Celastrus-derived Celastrol through modulation of pro-inflammatory chemokines” (Bioorg Med Chem, 2012).

SMILES strings stand for the structures. The source made the active and inactive calls. The rule behind the calls is not given here.

The test system of test [1] is Rattus norvegicus. The test can be described thus: Antiarthritic effect in Lewis rat adjuvant-induced arthritis model lymph node cells restimulated with sonicated Mtb post isolation assessed as reduction in RANTES production at 200 ug, ip starting from arthritis onset and continued uninterrupted until study end by cytokine multiplex assay. The class given is functional, organism-based. In a few lines:
(§1)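 Male Lewis rats were immunized s.c. with heat-killed Mtb H37Ra (1.5 mg/rat) in mineral oil. From arthritis onset they received 200 μg/rat i.p. daily (DMSO stock diluted in PBS); controls got 1.2% DMSO in PBS. On d 18, draining lymph node or synovial-infiltrating cells were cultured at 1.5 × 10^6/well in 2% FBS medium ± sonicated Mtb (10 μg/ml) for 24 h. Supernatants were analysed by multiplex.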

In test [2] the test system is Rattus norvegicus. The test can be described thus: Antiarthritic effect in Lewis rat adjuvant-induced arthritis model spleen adherent cells restimulated with sonicated Mtb post isolation assessed as reduction in MCP1 production at 200 ug, ip starting from arthritis onset and continued uninterrupted until study end by cytokine multiplex assay. The class given is functional, organism-based. A digest of the protocol:
(§2)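 Mtb-immunized male Lewis rats were dosed 200 μg/rat i.p. daily from arthritis onset (vehicle: 1.2% DMSO/PBS). Spleen adherent cells were prepared on d 18, plated at 1.5 × 10^6/well in 2% FBS medium and restimulated with sonicated Mtb (10 μg/ml) for 24 h. Supernatant chemokines and cytokines were measured by Luminex multiplex. Mean ± SD of triplicates from 4–5 rats.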

For test [3], the species on record is Rattus norvegicus. The test can be described thus: Increase in CCR1 protein surface expression in sonicated Mtb-stimulated spleen adherent cells isolated from Lewis rat adjuvant-induced arthritis model pre-incubated with 0.1 to 0.3 uM compound before stimulation with sonicated Mtb for 24 hrs by flow cytometry. The class given is functional, tissue-based. A digest of the protocol: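 Spleen adherent cells from arthritic rats were stimulated 24 h with sonicated Mtb in vitro, with or without compound. Cells were detached with TrypLE for 10 min, washed, and surface-stained 30 min with anti-CD11b/c PerCP-eFluor 710 and cross-reactive anti-human CCR1 Alexa Fluor 647. Cells were fixed in 1% formaldehyde and analysed by flow cytometry, with IgG2a/IgG2b isotype controls.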

Test [4] concerns Rattus norvegicus. The test can be described thus: Antiarthritic effect in Lewis rat adjuvant-induced arthritis model spleen adherent cells restimulated with sonicated Mtb post isolation assessed as reduction in CCR3 expression at 200 ug, ip starting from arthritis onset and continued uninterrupted until study end by qPCR. Format: functional, organism-based. A digest of the protocol:
(§3)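 From onset of Mtb-induced arthritis, rats received 200 μg/rat i.p. daily or vehicle. Spleen adherent cells harvested on d 18 (1.5–2.0 × 10^6 cells/well) were cultured in medium or with sonicated Mtb (10 μg/ml) for 24 h. Receptor mRNA was quantified by qPCR after TRIzol RNA isolation and cDNA synthesis, normalized to HGPRT and reported as relative message.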

The subject of test [5] is Rattus norvegicus. The test can be described thus: Antiarthritic effect in Lewis rat adjuvant-induced arthritis model spleen adherent cells restimulated with sonicated Mtb post isolation assessed as reduction in RANTES production at 200 ug, ip starting from arthritis onset and continued uninterrupted until study end by cytokine multiplex assay. Format: functional, organism-based. A digest of the protocol: as §2

Test [6] concerns Rattus norvegicus. The test can be described thus: Antiarthritic effect in Lewis rat adjuvant-induced arthritis model spleen adherent cells restimulated with sonicated Mtb post isolation assessed as reduction in CCR5 expression at 200 ug, ip starting from arthritis onset and continued uninterrupted until study end by qPCR. The class given is functional, organism-based. In a few lines: as §3

Test [7] concerns Rattus norvegicus. Nature of the test: Antiarthritic effect in Lewis rat adjuvant-induced arthritis model serum assessed as reduction in GRO/KC production at 200 ug, ip starting from arthritis onset and continued uninterrupted until study end by cytokine multiplex assay. Format: functional, organism-based. In a few lines: (§4)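 Arthritic Lewis rats (Mtb 1.5 mg s.c. in mineral oil) were given 200 μg/rat i.p. daily from onset until the day before harvest; controls received DMSO/PBS vehicle. On d 18, blood was taken by cardiac puncture after euthanasia and serum stored at −80 °C. Serum pooled from 4 rats was assayed in triplicate by multiplex.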

Test [8] concerns Rattus norvegicus. Nature of the test: Antiarthritic effect in Lewis rat adjuvant-induced arthritis model spleen adherent cells restimulated with sonicated Mtb post isolation assessed as reduction in IL6 production at 200 ug, ip starting from arthritis onset and continued uninterrupted until study end by cytokine multiplex assay. Format: functional, organism-based. In a few lines:
as §2

Test [9] concerns Rattus norvegicus. Nature of the test: Antiarthritic effect in Lewis rat adjuvant-induced arthritis model spleen adherent cells restimulated with sonicated Mtb post isolation assessed as reduction in CXCR2 expression at 200 ug, ip starting from arthritis onset and continued uninterrupted until study end by qPCR. Format: functional, organism-based. In a few lines:
as §3

Test [10] concerns Rattus norvegicus. The test can be described thus: Antiarthritic effect in Lewis rat adjuvant-induced arthritis model synovial infiltrating cells restimulated with sonicated Mtb post isolation assessed as reduction in MCP1 production at 200 ug, ip starting from arthritis onset and continued uninterrupted until study end by cytokine multiplex assay. The class given is functional, organism-based. A digest of the protocol: as §1

For test [11], the system named is Rattus norvegicus. The test can be described thus: Antiarthritic effect in Lewis rat adjuvant-induced arthritis model serum assessed as reduction in IL6 production at 200 ug, ip starting from arthritis onset and continued uninterrupted until study end by cytokine multiplex assay. Format: functional, organism-based. A digest of the protocol: as §4
The subject of test [12] is Rattus norvegicus. The test can be described thus: Antiarthritic effect in Lewis rat adjuvant-induced arthritis model synovial infiltrating cells restimulated with sonicated Mtb post isolation assessed as reduction in IL-1beta production at 200 ug, ip starting from arthritis onset and continued uninterrupted until study end by cytokine multiplex assay. Format: functional, organism-based. In a few lines: as §1

Test [13] deals with Rattus norvegicus. Nature of the test: Antiarthritic effect in Lewis rat adjuvant-induced arthritis model spleen adherent cells restimulated with sonicated Mtb post isolation assessed as reduction in CCR2 expression at 200 ug, ip starting from arthritis onset and continued uninterrupted until study end by qPCR. Format: functional, organism-based. In a few lines:
as §3

The species named for test [14] is Rattus norvegicus. Nature of the test: Antiarthritic effect in sonicated Mtb-stimulated spleen adherent cells isolated from Lewis rat adjuvant-induced arthritis model assessed as reduction in GRO/KC production pre-incubated with compound for 30 mins before stimulation with sonicated-Mtb for 48 hrs by multiplex assay. Format: functional, tissue-based.
Test [15] concerns Rattus norvegicus. Nature of the test: Antiarthritic effect in Lewis rat adjuvant-induced arthritis model serum assessed as reduction in IL-1beta production at 200 ug, ip starting from arthritis onset and continued uninterrupted until study end by cytokine multiplex assay. The class given is functional, organism-based. In a few lines: as §4
Test [16] is filed under the species Rattus norvegicus. Nature of the test: Antiarthritic effect in sonicated Mtb-stimulated spleen adherent cells isolated from Lewis rat adjuvant-induced arthritis model assessed as reduction in TNFalpha production pre-incubated with compound for 30 mins before stimulation with sonicated-Mtb for 48 hrs by multiplex assay. Format: functional, tissue-based.
The species entered for test [17] is Rattus norvegicus. Nature of the test: Antiarthritic effect in sonicated Mtb-stimulated spleen adherent cells isolated from Lewis rat adjuvant-induced arthritis model assessed as reduction in RANTES production pre-incubated with compound for 30 mins before stimulation with sonicated-Mtb for 48 hrs by multiplex assay. The class given is functional, tissue-based.

The species entered for test [18] is Rattus norvegicus. The test can be described thus: Antiarthritic effect in IL-1beta-stimulatedspleen adherent cells isolated from Lewis rat adjuvant-induced arthritis model assessed as reduction in IL6 production pre-incubated with compound for 30 mins before stimulation with IL-1beta for 48 hrs by multiplex assay. Format: functional, tissue-based. The settings on record: Spleen.

For test [19], the system named is Rattus norvegicus. The test can be described thus: Antiarthritic effect in Lewis rat adjuvant-induced arthritis model synovial infiltrating cells restimulated with sonicated Mtb post isolation assessed as reduction in IL6 production at 200 ug, ip starting from arthritis onset and continued uninterrupted until study end by cytokine multiplex assay. Format: functional, organism-based. In a few lines: as §1

The species named for test [20] is Rattus norvegicus. The test can be described thus: Antiarthritic effect in sonicated Mtb-stimulated spleen adherent cells isolated from Lewis rat adjuvant-induced arthritis model assessed as reduction in IL6 production pre-incubated with compound for 30 mins before stimulation with sonicated-Mtb for 48 hrs by multiplex assay. Format: functional, tissue-based.
The species named for test [21] is Rattus norvegicus. The test can be described thus: Antiarthritic effect in IL-1beta-stimulatedspleen adherent cells isolated from Lewis rat adjuvant-induced arthritis model assessed as reduction in GRO/KC production pre-incubated with compound for 30 mins before stimulation with IL-1beta for 48 hrs by multiplex assay. The class given is functional, tissue-based. The conditions noted are these: Spleen.

For test [22], the system named is Rattus norvegicus. The test can be described thus: Antiarthritic effect in Lewis rat adjuvant-induced arthritis model serum assessed as reduction in RANTES production at 200 ug, ip starting from arthritis onset and continued uninterrupted until study end by cytokine multiplex assay. The class given is functional, organism-based. A digest of the protocol:
as §4

For `CC1=C(O)C(=O)C=C2C1=CC=C1[C@@]2(C)CC[C@@]2(C)[C@@H]3C[C@](C)(C(=O)O)CC[C@]3(C)CC[C@]12C` [CELASTROL], the result with Rattus norvegicus [1], in the test with Rattus norvegicus [8], in the test on Rattus norvegicus [10], in the test with Rattus norvegicus [11], in the test on Rattus norvegicus [12] and in the test on Rattus norvegicus [19] was inactive. Besides, the result in the test on Rattus norvegicus [2], in the test listed under Rattus norvegicus [3], in the test with Rattus norvegicus [4], in the test on Rattus norvegicus [5], in the test with Rattus norvegicus [6] and in the test on Rattus norvegicus [7] was Active. For the same molecule, the result in the test on Rattus norvegicus [9], in the test with Rattus norvegicus [13], in the test on Rattus norvegicus [15] and in the test with Rattus norvegicus [22] was Active. Also, the Activity entry in the test filed under Rattus norvegicus [14], in the test filed under Rattus norvegicus [16], in the test filed under Rattus norvegicus [17], in the test filed under Rattus norvegicus [18], in the test filed under Rattus norvegicus [20] and in the test filed under Rattus norvegicus [21] was “Dose-dependent effect” each time.
